Compound activity as filed in PubChem BioAssay.
HSF-1 act: HSF-1 activators, primary screen, NIH3T3-HGL cells, MG132 stress, luminescence, single point. NIH3T3-HGL HSF-1 luciferase reporter, 8 h; 100% = twice DMSO control signal. activation, % at 9 µM. actives 1.7% (n = 300,000). AID 504408, 2011;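 active = mean replicate activation of at least 50% with a set share of replicates each reaching 50%; inconclusive = only one of those two conditions met; inactive = mean below 50% and too few replicates reaching it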;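 also: 0% = median of the neutral control wells and 100% = twice that signal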
Mdm2 ligase inh: MDM2-luciferase reporter signal enhancers, primary screen, MDM2 E3 ligase inhibitor project, cell-based, luminescence, 1536-well. cell-based MDM2 ubiquitination luciferase reporter, 2 h; 0 = plate control, 100 = twice control, blank-subtracted. signal enhancement, % at 5 µM. actives 0.11% (n = 210,000);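 active = signal enhancement of 30% or more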;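 also: luminescence tracks abundance of the self-degrading MDM2-luciferase fusion protein; higher signal means inhibition of MDM2 E3 ligase activity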
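Buffer or medium: Cells held in DMEM | Assay system: Stable mammalian line carrying autodegrading MDM2–luciferase fusion reporter | Quantity: 2000 cells/well | Times: 4 h settle plus 2 h compound, 37 °C | Doses: One concentration, 5 µM, with 0.2% DMSO | Technique: Luminescence with SteadyLite reagent, 15 min at room temperature | Benchmarks: Plate controls and plate blanks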
HSF1 inh: HSF1 inhibitors in luciferase reporter cells, primary screen, cell-based, NIH3T3, luminescence; actives 0.77% (n = 300,000); activity change, negative = inhibition, % at 7.5 µM (by protocol); AID 2098, 2009; NIH3T3-HGL HSE-luciferase, MG132-induced, luminescence 8 h; active compounds read low;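 active = more than half of replicate wells show activity change below -50%, luminescence cut by over half; inconclusive = some wells, but at most half, below -50%; inactive = no replicate well below -50%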;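 also: luciferase reports HSF-1 transcriptional activity via heat shock element; 0% = median of DMSO wells and -100% = zero luminescence signal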
Rad51 HR inh: human RAD51 strand exchange inhibitors, primary screen, biochemical, fluorescence | DNA repair protein RAD51 homolog 1 (Homo sapiens), Q06609 | hRad51 DNA strand exchange, fluorescence dequenching | inhibition, % at 10 µM | actives 0.085% (n = 200,000) | AID 1385, 2008;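 active = inhibition above 40% at the single screening dose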;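 also: 0% = DMSO control wells and 100% = blanks with heterologous ssDNA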
Target sequence (Q06609 whole entry, looked up): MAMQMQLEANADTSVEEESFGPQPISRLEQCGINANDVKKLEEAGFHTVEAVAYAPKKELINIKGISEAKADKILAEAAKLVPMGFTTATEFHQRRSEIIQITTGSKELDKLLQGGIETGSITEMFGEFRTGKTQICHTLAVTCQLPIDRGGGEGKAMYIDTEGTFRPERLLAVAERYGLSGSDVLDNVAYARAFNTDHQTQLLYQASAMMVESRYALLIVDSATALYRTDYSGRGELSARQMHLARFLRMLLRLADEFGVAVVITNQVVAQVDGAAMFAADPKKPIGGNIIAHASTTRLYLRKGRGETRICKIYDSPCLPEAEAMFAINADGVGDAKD
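Material: human Rad51–ssDNA filaments; Probe or stimulus: labelled 47-mer dsDNA for strand exchange; Doses: single 10 µM dose; Incubation: 37 °C 15-min filament assembly, 30-min compound preincubation, 15-min exchange; Technique: FRET fluorescence dequenching, excitation 485 nm, emission 520 nm; Measure: Fluorescence-based percent inhibition, control- and blank-normalised; Benchmarks: plate control and blank wells.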
HSV augment: enhancers of HSV replication in host cells, fold increase, host cell viability. maximum fold increase. actives 0.005% (n = 220,000). AID 1956, 2009. HSV replication augmentation in cells; in the data active = maximum fold increase above about 1.5; inconclusive = no clear call, values can overlap the other calls; tested in PC3 cells
Hsp70 activator: Hsp70 transcriptional activators, primary screen, cell-based, HeLa, Hsp70 promoter luciferase, luminescence, 10 µM | HeLa Hsp70 promoter luciferase reporter; scaled: vehicle 0, proteasome-inhibitor control 100% | activation, % at 10 µM | actives 0.04% (n = 200,000) | AID 1203, 2008;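 active = activation above the mean across all tested compounds plus 3 SD, cutoff set per campaign, cut at about 5.5% in these data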;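 also: 100% = MG132 at 30 µM as the positive control and 0% = DMSO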
Numbers without * were called inactive; i = inactive; u = inconclusive; x = not tested or not shown. This is a sample that favours compounds with a hit; in the whole collection about 2.6% have one here.

SMILES	HSF-1 act	Mdm2 ligase inh	HSF1 inh	Rad51 HR inh	HSV augment	Hsp70 activator
Cc1ccc(OC(=O)c2ccc(Cl)c([N+](=O)[O-])c2)cn1	0	x	3	x	x	x
COc1ccccc1N1CCN(Cc2cc(=O)c(OCC(=O)Nc3ccccc3)co2)CC1	10	x	-8	x	x	x
CC(NC(=O)c1ccc(Br)cc1)c1ccc2c(c1)CCCC2 (configuration not stated)	5	-5	3	-2	i	0
CCN1CCN(C(=O)c2ccc3c(Cl)c4c(nc3c2)CCCC4)CC1	114*	x	72	x	x	x
Cn1c(CO)cnc1SCC(=O)c1ccc(Cl)cc1	80*	-6	48	5	i	0
COC(=O)c1ccc(C)c(NC(=O)Cc2ccc([N+](=O)[O-])cc2)c1	-23	-8	0	-10	i	0
Cc1cc(C)n(C(=O)c2sc3cc(F)ccc3c2Cl)n1	4	-6	-4	x	i	0
CN(C)C(CNC(=O)CCNC(=O)c1ccc(Cl)cc1)c1ccco1 (configuration not stated)	-9	x	-6	x	x	x
CCn1c(CSCc2ccc(C)cc2)n[nH]c1=S	-9	x	1	x	x	x
CCN(CC)S(=O)(=O)c1ccc(/C=C/C(=O)Nc2cccc(F)c2)cc1	67*	4	40	-1	i	0
CCC(=O)Nc1cccc(C(=O)c2ccccc2)c1	11	-7	14	-2	i	0
COc1ccc(OCCN2C(=O)c3cccc(N)c3C2=O)cc1	59*	x	39	x	x	x
Cc1ccc(N2CC(C(=O)Nc3nnc(SCCN4CCOCC4)s3)CC2=O)cc1 (configuration not stated)	-65	x	-55*	x	x	x
Cc1ccc(N(CCC#N)C(=O)COC(=O)C2=COCCO2)cc1	-50	x	-35	x	x	x
O=C(COC(=O)Cn1cnc2ccccc21)Nc1cc2c(cc1Cl)C(=O)c1ccccc1C2=O	74*	-11	52	7	i	0
CCn1c(C(C#N)/C(=N\S(=O)(=O)c2cccs2)c2ccccc2)nc2ccccc21 (configuration not stated)	-72	-13	-66*	-4	i	0
O=C(O)c1cccc(-n2cccc2/C=C2/NC(=O)N(c3cccc(Cl)c3)C2=O)c1	-13	-4	-12	-32	i	x
COc1ccc(-n2cc(C(=O)c3ccccc3O)cn2)cc1	-53	-66	-51*	5	i	0
CN(C)S(=O)(=O)c1ccc(C(=O)N2CCN=C2SCc2ccccc2)cc1	-5	-26	1	39	i	0
O=C(NCCc1ccccc1)c1coc(=O)c(Br)c1	35	x	24	x	x	x
Nc1nnc(CSCc2ccccc2Cl)s1	56*	-17	16	-7	i	x
O=S(=O)(c1cc(Cl)ccc1Cl)N1CCC2(CC1)OCCO2	-78	x	-72*	x	x	x
C/C(=N\OCC(=O)Nn1c(=O)[nH]c2ccccc2c1=O)c1cccs1	-68	-10	-58*	-4	i	0
O=C(Cc1ccccc1)Nc1ccc(NC(=O)Cc2ccccc2)c(Cl)c1	1	x	-3	x	x	x
COc1ccc2c(C)cc(SCC(=O)Nc3cccnc3Cl)nc2c1	22	5	7	-139	i	0
SMILES	HSF-1 act	Mdm2 ligase inh	HSF1 inh	Rad51 HR inh	HSV augment	Hsp70 activator
N#CCC(CNc1ncc(C(F)(F)F)cc1Cl)OC(=O)c1ccc(Cl)cc1Cl (configuration not stated)	79*	-36	44	-4	i	0
c1ccc2[nH]c(CSc3nnc(-c4ccncc4)o3)nc2c1	-48	-11	-46	3	i	0
O=C(CSc1nnc(CNC(=O)c2cccs2)o1)Nc1ccc(F)cc1F	13	x	9	x	x	x
Cc1ccc(C)c(OCc2cc(C(=O)N3CCN(C(=O)c4ccco4)CC3)no2)c1	33	x	25	x	x	x
CCCCCCN1C=CC(=C2C(=O)c3ccccc3C2=O)C=C1	-59	-74	u	-11	i	0
Cn1c(CN2CCN(c3ccc(Cl)cc3)CC2)nc2ccccc21	64*	x	22	2	i	0
CO/N=C/C(C#N)=C/c1cc(C(=O)c2ccccc2)cn1C	-17	3	-7	13	i	0
CCN(CC)c1ccc(/C=N/NC(=O)OC(C)(C)C)cc1	60*	-9	20	8	i	x
CN(c1ncnc(N)c1[N+](=O)[O-])C1CCCCC1	-45	x	-40	x	x	x
Cc1cc(/C=C2\Cc3ccccc3C2=O)c(C)n1-c1ccccc1	-74	-64	-75*	-6	i	0
O=C(O)COc1ccc(/C=N/NC(=O)c2ccccc2Br)cc1	-74	-18	-67*	x	i	0
Cc1oc2ccc(OCc3c(F)cccc3Cl)cc2c1C(=O)O	-66	-4	-57*	x	i	x
O=c1/c(=C/c2ccccc2)sc2nnc(-c3cccs3)n12	64*	2	27	-9	i	x
CCOC(=O)C1=NN(C(=O)c2ccc(OC)cc2)C(O)(c2ccc(Cl)cc2)C1 (configuration not stated)	80*	3	53	-67	i	0
O=C(Nc1ccccc1F)c1ccc(-c2cccc([N+](=O)[O-])c2)o1	51*	x	25	x	x	x
CCN(CCNCC(O)COCc1ccc(Cl)cc1)c1cccc(C)c1 (configuration not stated)	-5	3	-2	2	i	0
N/C(=N\OC(=O)Nc1ccccc1)c1ncc([N+](=O)[O-])s1	65*	-7	40	x	i	x
